In assay [1] the test system is Quadruplex DNA. Description: Stabilization of G4 quadruplex DNA in human U2OS cells assessed as increase in number of G4 foci at 10 uM incubated for 24 hrs by immunofluorescence microscopy. Format: cell-based.
Assay [2] has as its system Quadruplex DNA. Description: Stabilization of G4 quadruplex DNA in human U2OS cells assessed as TRF2 foci per cell at 10 uM incubated for 24 hrs by immunofluorescence microscopy (reference value: 15.8 +/- 2.6%). Format: cell-based.
Assay [3] in a line: Stabilization of hairpin-duplex DNA assessed as change in melting temperature at 10 mol.equiv by circular dichroism melting assay. An outline of the steps:
(§1)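 CD melting from 20 to 100 °C at 1 °C/min, monitored at 264 nm (c-Kit1, c-Kit2, c-Myc, Tel23-p), 287 nm (Tel23-h) or 280 nm (hairpin). Ligand was at 10 mol equiv with folded DNA (15 μM G4, 30 μM hairpin). ΔTm is Tm with ligand minus Tm without, from curve fits, averaged over triplicates.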
In general terms: Circular dichroism is widely used to follow secondary structure.

Assay [4] relates to Quadruplex DNA. The assay can be described thus: Effect on human Tel23 G4 quadruplex DNA architecture at 10 mol.equiv by circular dichroism spectral analysis. The assay is classed as nucleic-acid assay. A digest of the protocol: (§2)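 CD spectra of 15 μM G4s or 30 μM hairpin in 20 mM K phosphate pH 7.0 with 5 mM KCl, after annealing. Recorded at 20 °C over 230–360 nm, three scans averaged, buffer baseline subtracted. Ligand was added at 10 mol equiv to the folded DNA from a 10 mM DMSO stock.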

For assay [5], the system named is Quadruplex DNA. The assay can be described thus: Stabilization of c-Kit2 G4 quadruplex DNA assessed as change in melting temperature at 10 mol.equiv by circular dichroism melting assay. Format: nucleic-acid assay. An outline of the steps:
as §1

Assay [6] in a line: Effect on hairpin-duplex DNA architecture at 10 mol.equiv by circular dichroism spectral analysis. A digest of the protocol:
as §2

In assay [7] the test system is Quadruplex DNA. The assay can be described thus: Stabilization of c-Kit1 G4 quadruplex DNA assessed as change in melting temperature at 10 mol.equiv by circular dichroism melting assay. The assay is classed as nucleic-acid assay. An outline of the steps: as §1
In assay [8] the test system is U2OS. The assay can be described thus: Cytotoxicity against human U2OS cells assessed as reduction in cell viability incubated for 1 hr followed by 48 hrs of recovery in drug free medium by MTT assay. The assay is classed as functional, cell-based. An outline of the steps:
(§3)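 Cells grown in DMEM with 10% FBS and 1% glutamine at 37 °C, 5% CO2, and seeded 25 × 10^4 per well. Treatment began 24 h after seeding and lasted 1 or 24 h, followed by 48 h in drug-free medium. MTT was added for 1 h at 37 °C, then DMSO solubilization and absorbance at 595 nm. IC50 came from linear regression; two independent experiments, each in triplicate.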
In general terms: Tetrazolium assays rely on reduction of a dye to a coloured formazan, in cell work by metabolically active cells.

Assay [9] relates to Quadruplex DNA. Description: Stabilization of c-Myc G4 quadruplex DNA assessed as change in melting temperature at 10 mol.equiv by circular dichroism melting assay. Format: nucleic-acid assay. An outline of the steps:
as §1

The subject of assay [10] is U2OS. The assay can be described thus: Cytotoxicity against human U2OS cells assessed as reduction in cell viability incubated for 24 hrs followed by 48 hrs of recovery in drug-free medium by MTT assay. Format: functional, cell-based. A digest of the protocol:
as §3

In assay [11] the test system is U2OS. Description: Induction of DNA:RNA hybrid formation in human U2OS cells assessed as increase in R loop formation at 10 uM incubated for 30 mins by S9.6 immunofluorescence microscopy. Format: functional, cell-based. A digest of the protocol:
(§4)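 U2OS cells were treated at 10 μM for 5–60 min, 24 h after seeding, then fixed in cold methanol and permeabilized with acetone. Stained with S9.6 antibody and anti-nucleolin. The nucleolar signal was subtracted from total nuclear S9.6 fluorescence, and values were normalized to the untreated mean; two biological replicates.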

The test system of assay [12] is U2OS. The assay can be described thus: Induction of DNA:RNA hybrid formation in human U2OS cells assessed as increase in R loop formation at 10 uM incubated for 60 mins by S9.6 immunofluorescence microscopy. The assay is classed as functional, cell-based. An outline of the steps:
as §4

In assay [13] the test system is U2OS. Description: Induction of DNA damage in human U2OS cells assessed as increase in gammaH2AX phosphorylation at S139 at 10 uM incubated for 4 hrs by immunofluorescence microscopy. The assay is classed as functional, cell-based. An outline of the steps: (§5)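 U2OS cells were treated with 10 μM for 4 h, pre-extracted 3 min with CSK buffer containing 0.5% Triton X-100, and fixed in 2% paraformaldehyde. Co-stained 1 h for 53BP1 and γH2AX, with DAPI counterstain. Foci were counted per nucleus and normalized to the untreated mean, across three biological replicates.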

For assay [14], the system named is Quadruplex DNA. The assay can be described thus: Effect on c-Myc G4 quadruplex DNA architecture at 10 mol.equiv by circular dichroism spectral analysis. The assay is classed as nucleic-acid assay. An outline of the steps: as §2
Assay [15] concerns U2OS. The assay can be described thus: Induction of genome instability in human U2OS cells assessed as increase in micronuclei formation at 10 uM incubated for 24 hrs by immunofluorescence microscopy. The assay is classed as functional, cell-based. A digest of the protocol:
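U2OS cells were treated for 24 h, fixed in 4% paraformaldehyde, permeabilized with 0.5% Triton X-100, and stained with DAPI. Micronuclei were counted per 100 cells.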

In assay [16] the test system is Quadruplex DNA. The assay can be described thus: Effect on c-Kit1 G4 quadruplex DNA architecture at 10 mol.equiv by circular dichroism spectral analysis. The assay is classed as nucleic-acid assay. An outline of the steps: as §2
In assay [17] the test system is Quadruplex DNA. Description: Stabilization of parallel Tel23 G4 quadruplex DNA assessed as change in melting temperature at 10 mol.equiv by circular dichroism melting assay. Format: nucleic-acid assay. An outline of the steps:
as §1

Assay [18] deals with Quadruplex DNA. The assay can be described thus: Effect on c-Kit2 G4 quadruplex DNA architecture at 10 mol.equiv by circular dichroism spectral analysis. Format: nucleic-acid assay. A digest of the protocol:
as §2

Assay [19] concerns Quadruplex DNA. The assay can be described thus: Effect on parallel Tel23 G4 quadruplex DNA architecture at 10 mol.equiv by circular dichroism spectral analysis. Format: nucleic-acid assay. A digest of the protocol:
as §2

The subject of assay [20] is HeLa. Description: Cytotoxicity against human HeLa cells assessed as reduction in cell viability incubated for 24 hrs followed by 48 hrs of recovery in drug free medium by MTT assay. The assay is classed as functional, cell-based. An outline of the steps:
as §3

Assay [21] relates to Quadruplex DNA. Description: Stabilization of human Tel23 G4 quadruplex DNA assessed as change in melting temperature at 10 mol.equiv by circular dichroism melting assay. The assay is classed as nucleic-acid assay. A digest of the protocol:
as §1

Assay [22] has as its system U2OS. The assay can be described thus: Induction of DNA damage in human U2OS cells assessed as increase in phosphorylated 53BPI foci colocalization with gammaH2AX foci at 10 uM incubated for 4 hrs by immunofluorescence microscopy. Format: functional, cell-based. A digest of the protocol:
as §5

In assay [23] the test system is Quadruplex DNA. Description: Stabilization of G4 quadruplex DNA in human U2OS cells assessed as colocalization of TRF2/[…] foci at 10 uM incubated for 24 hrs by immunofluorescence microscopy (reference value: 18.4 +/- 2.81%). Format: cell-based.
In assay [24] the test system is HeLa. Description: Cytotoxicity against human HeLa cells assessed as reduction in cell viability incubated for 1 hr followed by 48 hrs of recovery in drug free medium by MTT assay. The assay is classed as functional, cell-based. An outline of the steps: as §3

Calls of active or inactive are those of the source. The calls are words filed in the database; no cut-off is given here.

Broadly, the IC50 is the concentration needed to halve the response being measured. `N=C(N)N/N=C/c1c(-c2ccccc2)nc2nc(N)ccn12`: the result (with Quadruplex DNA [1]; in [3]; with Quadruplex DNA [4]; with Quadruplex DNA [5]; in assay [6]; with Quadruplex DNA [7]) was inactive. The result in the assay with Quadruplex DNA [9], with Quadruplex DNA [14], in the assay with Quadruplex DNA [16], in the assay on Quadruplex DNA [17], in the assay with Quadruplex DNA [18] and with Quadruplex DNA [19] was inactive. In addition, the result with Quadruplex DNA [21] was inactive. For the same compound, the Activity with Quadruplex DNA [2] was 15.3%; with Quadruplex DNA [23], 10.1%. The half-inhibitory concentration (IC50) with U2OS [8] was > 100 µM; in the assay with U2OS [10] it was > 50 µM; in the assay with HeLa [20], > 50 µM; in the assay on HeLa [24], > 100 µM. Moreover, the result in the assay on U2OS [11], in the assay on U2OS [12], in the assay with U2OS [13], in the assay with U2OS [15] and in the assay on U2OS [22] was Active.
